This is an account of results in ChEMBL document CHEMBL2311478, “Macrolactonolides: a novel class of anti-inflammatory compounds” (Bioorg Med Chem, 2013).

SMILES strings stand for the structures. ≈ marks a conversion by molar mass, not a printed value. Calls of active or inactive are those of the source.

Data set [1] concerns PBMC. The data set is described as follows: Antiinflammatory activity in human PBMC assessed as inhibition of anti-CD3-induced IL-1beta production after 48 hrs. In kind it is functional, cell-based. The method, boiled down:
(§1)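 Thawed cryopreserved human PBMCs were preincubated 1 h at 37 °C, 5% CO2, then exposed to test compound for 1 h before LPS, anti-CD3 or PHA stimulation. Supernatants were collected at 6, 24 or 48 h according to each cytokine's peak, and cytokines quantified by Luminex multiplex bead assay. 10-point titration starting at 20 µM, in duplicate, with constant DMSO. Parallel Alamar Blue cytotoxicity check under 48 h PHA.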

Data set [2] concerns PBMC. The experiment in a line: Antiinflammatory activity in human PBMC assessed as inhibition of PHA-induced IL-2 production after 48 hrs. In kind it is functional, cell-based. The method, boiled down:
as §1

In data set [3] the test system is Streptococcus pneumoniae. The experiment in a line: Antibacterial activity against constitutive-resistant to macrolide, licosamide and streptogramin Streptococcus pneumoniae 58 Spain by broth microdilution method. In kind it is functional. The method, boiled down: (§2)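 MICs by CLSI broth microdilution with double dilutions, except that Streptococcus medium used 5% horse serum in place of lysed blood. Bacteria were pre-grown on Columbia agar with 5% sheep blood (streptococci) or Mueller–Hinton agar (staphylococci).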
A general note: Broth dilution looks for growth in wells or tubes with falling amounts of substance.

In data set [4] the test system is PBMC. The experiment in a line: Antiinflammatory activity in human PBMC assessed as inhibition of PHA-induced IL-13 production after 24 hrs. The data set is classed as functional, cell-based. The method, boiled down:
as §1

Data set [5] deals with PBMC. The experiment in a line: Antiinflammatory activity in human PBMC assessed as inhibition of PHA-induced IFNgamma production after 24 hrs. In kind it is functional, cell-based. The procedure, abridged:
as §1

The subject of data set [6] is Rattus norvegicus. The data set is described as follows: Antiinflammatory activity against ovalbumin-induced airway allergic Brown-Norway rat model assessed as decrease of neutrophils in bronchoalveolar lavage fluid at 32 mg/kg administered intranasally as dry powder measured on day 29 after ovalbumin challenge. The data set is classed as functional, organism-based. Also noted: dose 32 mg/kg. The procedure, abridged:
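Brown-Norway rats sensitised by OVA injection on day 1, boosted on days 14 and 20. Treatment with 32 mg/kg or air control on day 27, followed 1 h later by 60 min OVA inhalation challenge. BAL cells differentiated about 48 h post-challenge (day 29). Comparison was against a sensitised, challenged, untreated group. Mean + SD, n = 10, Dunnett test.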

A short description of data set [7]: Tmax in Balb/c mouse plasma at 2 mg/kg, administered intranasally. The data set is classed as ADME, organism-based. On the set-up: dose 2 mg/kg. The note with it: inhaled or intranasal. The procedure, abridged: (§3)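 Male Balb/c mice (21–25 g) dosed intranasally with freshly prepared formulation in 1% DMSO plus 0.125% CMC. Terminal bleeding and lung collection from 5 min to 72 h. K2EDTA blood taken as blood aliquots or spun for plasma. Lung homogenised 1:5 in water. Samples were protein-precipitated with acetonitrile/methanol (2:1) plus roxithromycin internal standard and quantified by LC–MS/MS. LLOQ 0.5 ng/mL (blood/plasma) and 2.5 ng/mL (lung).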

Data set [8] can be described thus: Half life in Balb/c mouse blood at 2 mg/kg, administered intranasally. The note with it: whole blood, inhaled or intranasal. On the set-up: dose 2 mg/kg. In kind it is ADME, organism-based. The method, boiled down: as §3
Data set [9] can be described thus: Cmax in Balb/c mouse plasma at 2 mg/kg, administered intranasally. Also noted: route nasal, dose 2 mg/kg. The data set is classed as ADME, organism-based. The following applies: inhaled or intranasal. The method, boiled down: as §3
Data set [10] is described as follows: Tmax in Balb/c mouse lung at 2 mg/kg, administered intranasally. On the set-up: dose 2 mg/kg. The following applies: inhaled or intranasal. In kind it is ADME, organism-based. The method, boiled down:
as §3

For data set [11], the system named is Streptococcus pyogenes. The data set is described as follows: Antibacterial activity against constitutive-resistant to macrolide, licosamide and streptogramin Streptococcus pyogenes 166 GR-Micro by broth microdilution method. In kind it is functional. The procedure, abridged:
as §2

The test system of data set [12] is Staphylococcus aureus. The data set is described as follows: Antibacterial activity against efflux mediated macrolide-resistant Staphylococcus aureus PK1 by broth microdilution method. The data set is classed as functional. The procedure, abridged: as §2

The EC50 is the concentration needed to bring the measured effect to its halfway point. Broadly, the MIC is the smallest concentration in the dilution series that meets the test's criterion for growth inhibition. Higher therefore signals a less susceptible organism. A word on the Tmax: it is the time at which the peak concentration occurs. One may read the half-life as how long it takes for the measured level to halve. The Cmax is the highest concentration seen after dosing.

As to `CC[C@H]1OC(=O)[C@H](C)[C@@H](O[C@H]2C[C@@](C)(OC)[C@@H](O)[C@H](C)O2)[C@H](C)[C@@H](O[C@@H]2O[C@H](C)C[C@H](N(C)C)[C@H]2O)[C@](C)(O)C[C@@H](C)CN(CCCNC(=O)[C@H]2[C@H](C)C[C@H]3[C@@H]4CCC5=CC(=O)C=C[C@]5(C)[C@@]4(F)[C@@H](O)C[C@@]32C)[C@H](C)[C@@H](O)[C@]1(C)O`, the half-maximal effective concentration (EC50) in data set [1] was 30 nM; in data set [2] it was above 20000 nM; in [4] it was 420 nM; in data set [5], 67 nM. Also, the minimum inhibitory concentration (MIC) was 64 µg/mL (≈ 56.3 µM) in [3], above 64 µg/mL in data set [11] and above 64 µg/mL in data set [12]. For the same compound, the result in [6] was Active. For the same compound, the values for the time of peak concentration (Tmax) in data set [7] and in [10] were 15 min and 4.8 min, respectively. For the same compound, the half-life in [8] was 54 min. Besides, in data set [9], the Cmax came to 223 ng/mL.
